# Assays:
# [1] = test system: Mycolicibacterium smegmatis; experiment: Antibiofilm activity against Mycobacterium smegmatis mc2 155 ATCC 700084 assessed as inhibition of biofilm formation measured after 24 hrs by crystal violet reporter assay; type: functional, organism-based; conditions: MC2 155 ATCC 700084, 24 h
# [2] = test system: Mycolicibacterium smegmatis; experiment: Antibiofilm activity against Mycobacterium smegmatis mc2 155 ATCC 700084 assessed as dispersion of preformed biofilms measured after 24 hrs by crystal violet reporter assay; type: functional, organism-based; conditions: MC2 155 ATCC 700084, 24 h
# In short: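 Cultures (48 h) diluted to 0.01 in M9 minimal salts with glucose, MgSO4 and CaCl2 in PVC plates. Biofilm grown stationary at 37 °C for 48 h, washed, then fresh medium with compound added for 24 h at 37 °C. Stained with 0.1% crystal violet 30 min, solubilised in 95% ethanol, OD540 read. Media blanks subtracted. Dispersion calculated against untreated biofilm wells. At least three repeats.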
# [3] = Hemolytic activity in sheep RBC assessed as hemolysis at 500 uM measured after 1 hr by UV spectrometer analysis; type: ADME, cell-based, Ovis aries, Erythrocyte; conditions: sheep red blood cells (erythrocytes), read-out: Activity
# In short: (§1)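 Mechanically defibrinated sheep blood was centrifuged, and the cells were washed and resuspended in PBS three times, then diluted 10-fold. Compound was added from DMSO stock. Controls were 1% Triton X (100% lysis) and PBS (zero lysis). Samples were incubated 1 h at 37 °C with shaking at 200 rpm, then centrifuged. Supernatant was diluted 40-fold in distilled water and read at A540. Run in duplicate, repeated at least twice.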
# [4] = Hemolytic activity in sheep RBC assessed as hemolysis at 200 uM measured after 1 hr by UV spectrometer analysis; type: ADME, cell-based, Ovis aries, Erythrocyte; conditions: sheep red blood cells (erythrocytes), read-out: Activity; in short: as §1
# [5] = test system: Mycolicibacterium smegmatis; experiment: Potentiation of Cefotaxime-induced antibacterial activity against Mycobacterium smegmatis mc2 155 ATCC 700084 assessed as fold reduction in Cefotaxime MIC at 30 uM incubated for 48 hrs by alamarblue dye based broth microdilution method; type: functional
# In short: (§2)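 Inoculum from 48 h cultures set to 5 x 10^5 CFU/mL in 7H9 + ADC and pre-dosed with compound from DMSO stock at fixed concentration. β-lactam two-fold serially diluted from top concentration, with an antibiotic-only control series. Stationary 37 °C for 48 h, then alamarBlue for 8 h. MIC is the lowest blue (non-viable) well. Fold reduction is relative to the antibiotic-only MIC. Duplicates, at least two repeats.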
# [6] = test system: Mycolicibacterium smegmatis; experiment: Potentiation of oxacillin-induced antibacterial activity against Mycobacterium smegmatis mc2 155 ATCC 700084 assessed as fold reduction in oxacillin MIC at 30 uM incubated for 48 hrs by alamarblue dye based broth microdilution method; type: functional; in short: as §2
# [7] = test system: Mycolicibacterium smegmatis; experiment: Potentiation of Cefoxitin-induced antibacterial activity against Mycobacterium smegmatis mc2 155 ATCC 700084 assessed as fold reduction in Cefoxitin MIC at 30 uM incubated for 48 hrs by alamarblue dye based broth microdilution method; type: functional; in short: as §2
# [8] = test system: Mycolicibacterium smegmatis; experiment: Potentiation of Ceftazidime-induced antibacterial activity against Mycobacterium smegmatis mc2 155 ATCC 700084 assessed as fold reduction in Ceftazidime MIC at 30 uM incubated for 48 hrs by alamarblue dye based broth microdilution method; type: functional; in short: as §2
# [9] = test system: Mycolicibacterium smegmatis; experiment: Potentiation of Ampicillin-induced antibacterial activity against Mycobacterium smegmatis mc2 155 ATCC 700084 assessed as fold reduction in Ampicillin MIC at 30 uM incubated for 48 hrs by alamarblue dye based broth microdilution method; type: functional; in short: as §2
# [10] = test system: Mycolicibacterium smegmatis; experiment: Potentiation of Cefotaxime-induced antibacterial activity against Mycobacterium smegmatis mc2 155 ATCC 700084 assessed as Cefotaxime MIC at 30 uM incubated for 48 hrs by alamarblue dye based broth microdilution method (reference value: 128 ug/ml); type: functional; in short: as §2
# [11] = test system: Mycolicibacterium smegmatis; experiment: Potentiation of Oxacillin-induced antibacterial activity against Mycobacterium smegmatis mc2 155 ATCC 700084 assessed as Oxacillin MIC at 30 uM incubated for 48 hrs by alamarblue dye based broth microdilution method (Rvb =512 ug/ml); type: functional; in short: as §2
# [12] = test system: Mycolicibacterium smegmatis; experiment: Potentiation of Cefoxitin-induced antibacterial activity against Mycobacterium smegmatis mc2 155 ATCC 700084 assessed as Cefoxitin MIC at 30 uM incubated for 48 hrs by alamarblue dye based broth microdilution method (reference value: 16 ug/ml); type: functional; in short: as §2
# [13] = test system: Mycolicibacterium smegmatis; experiment: Potentiation of Ceftazidime-induced antibacterial activity against Mycobacterium smegmatis mc2 155 ATCC 700084 assessed as Ceftazidime MIC at 30 uM incubated for 48 hrs by alamarblue dye based broth microdilution method (reference value: 512 ug/ml); type: functional; in short: as §2
# [14] = test system: Mycolicibacterium smegmatis; experiment: Potentiation of Ampicillin-induced antibacterial activity against Mycobacterium smegmatis mc2 155 ATCC 700084 assessed as Ampicillin MIC at 30 uM incubated for 48 hrs by alamarblue dye based broth microdilution method (reference value: 128 ug/ml); type: functional; in short: as §2
# [15] = test system: Mycolicibacterium smegmatis; experiment: Antibacterial activity against Mycobacterium smegmatis mc2 155 ATCC 700084 assessed as inhibition of bacterial growth incubated for 48 hrs by alamarblue dye based broth microdilution method; type: functional
# In short: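 Inoculum from 48 h cultures set to 5 x 10^5 CFU/mL in 7H9 + ADC. Compound in DMSO two-fold serially diluted from 200 µM top concentration. Stationary 37 °C for 48 h, then alamarBlue for 8 h at 37 °C. MIC is the lowest concentration with no viable bacteria (blue, not pink). Duplicate wells, at least two independent repeats.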
smiles,measurement,setting,value
Nc1nc(-c2c[nH]c3cc(Br)ccc23)c[nH]1,IC50,[1],7.5 µM
same,EC50,[2],27.9 µM
same,"hemolysis at 1 h, 500 µM",[3],14%
same,"hemolysis at 1 h, 200 µM",[4],7%
same,fold change (FC),[5],0
same,fold change (FC),[6],0
same,fold change (FC),[7],0
same,fold change (FC),[8],4
same,fold change (FC),[9],0
same,MIC,[10],128 mg/L
same,MIC,[11],512 mg/L
same,MIC,[12],16 mg/L
same,MIC,[13],128 mg/L
same,MIC,[14],128 mg/L
same,MIC,[15],100 µM

# From ChEMBL document CHEMBL4699393, “Meridianin D analogues possess antibiofilm activity against Mycobacterium smegmatis” (RSC Med Chem, 2020)
